pIC50: −log10 of the molar value. Residues, ends and D or L forms follow the SMILES beside them.

In series [1] the target is T1, C5a anaphylatoxin chemotactic receptor 1 (Homo sapiens, UniProt P21730).
T1 sequence (P21730 whole entry): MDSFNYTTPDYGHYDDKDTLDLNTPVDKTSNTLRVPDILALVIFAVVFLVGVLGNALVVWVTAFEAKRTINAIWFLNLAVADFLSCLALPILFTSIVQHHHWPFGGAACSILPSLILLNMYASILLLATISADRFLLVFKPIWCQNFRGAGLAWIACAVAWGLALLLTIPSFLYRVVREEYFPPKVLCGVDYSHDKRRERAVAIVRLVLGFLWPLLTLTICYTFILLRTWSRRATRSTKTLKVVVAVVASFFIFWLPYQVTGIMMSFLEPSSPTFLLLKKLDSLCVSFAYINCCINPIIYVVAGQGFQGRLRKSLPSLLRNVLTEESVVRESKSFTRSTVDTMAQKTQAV
In words: Antagonist activity at human C5aR in CD88 transfected RBL cells assessed as inhibition of C5a-induced glucosaminidase release. It is filed as functional, cell-based. Summed up: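 Functional antagonism read as inhibition of glucosaminidase release stimulated by C5a from RBL cells transfected with CD88 (RBL+); IC50 in µM.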

Series [2] can be described thus: Stability in human liver microsome after 1 hr. The settings on record: liver microsomes, read-out: Stability. The series is classed as ADME. Summed up:
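Compound incubated with human liver microsomes, 1 h at 37 °C; read-out is % of parent remaining.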

The target in series [3] is T2, C5a anaphylatoxin chemotactic receptor 1 (Homo sapiens) (UniProt P21730).
T2 sequence (whole entry): T1 sequence (P21730 whole entry)
In words: Agonist activity at human C5aR in CD88 transfected RBL cells at 286 uM. The series is classed as functional, cell-based.

For series [4], the system named is J774.A1. Nature of the series: Inhibition of C5a-induced chemotaxis of mouse J774A.1 cells. The series is classed as functional, cell-based. The method in brief: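 Mouse J774A.1 cells; chemotaxis induced by C5a, inhibition measured and IC50 (µM) determined.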
Series [5] deals with CYP3A4 (Homo sapiens, UniProt P08684). Nature of the series: Inhibition of CYP3A4 at 10 uM. The series is classed as ADME.
Sequence of CYP3A4 (P08684 whole entry): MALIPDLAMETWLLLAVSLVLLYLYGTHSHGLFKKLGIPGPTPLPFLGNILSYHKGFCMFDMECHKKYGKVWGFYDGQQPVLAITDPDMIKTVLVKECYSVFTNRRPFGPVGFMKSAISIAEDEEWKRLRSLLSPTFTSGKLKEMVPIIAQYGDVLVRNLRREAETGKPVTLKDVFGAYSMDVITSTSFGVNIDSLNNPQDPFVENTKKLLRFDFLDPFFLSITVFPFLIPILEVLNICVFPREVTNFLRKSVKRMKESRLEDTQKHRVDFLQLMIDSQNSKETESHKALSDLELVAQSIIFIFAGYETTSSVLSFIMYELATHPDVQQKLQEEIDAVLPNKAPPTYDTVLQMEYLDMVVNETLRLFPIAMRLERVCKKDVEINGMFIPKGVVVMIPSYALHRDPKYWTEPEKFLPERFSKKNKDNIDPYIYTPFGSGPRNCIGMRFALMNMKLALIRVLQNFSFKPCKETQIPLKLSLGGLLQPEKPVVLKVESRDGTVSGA

Turning to `CC(=O)N[C@@H](Cc1ccccc1)C(=O)N[C@@H](CCCN)C(=O)N1CCC[C@H]1C(=O)N[C@H](CCC(C)C)C(=O)N[C@@H](Cc1ccc(Cl)c(Cl)c1)C(=O)N[C@@H](Cc1ccccc1)C(N)=O`, the pIC50 in series [1] was 6.94. The remaining at 1 h in series [2] was determined as 49%.

On to `CC(=O)N[C@@H](Cc1ccccc1)C(=O)N[C@@H](CCCN)C(=O)N1CCC[C@H]1C(=O)N[C@H](CCC(C)C)C(=O)N[C@@H](Cc1csc2ccccc12)C(=O)N[C@@H](Cc1ccccc1)C(N)=O`, for which, in series [1], the pIC50 was 7.57. For the same compound, in series [2], the remaining at 1 h was 1%.

On to `CC(=O)N[C@@H](Cc1ccccc1)C(=O)N[C@@H](CCCN)C(=O)N1CCC[C@H]1C(=O)N[C@H](CCC(C)C)C(=O)N[C@@H](Cc1c[nH]c2ccccc12)C(=O)N[C@@H](Cc1ccccc1)C(N)=O`, for which the pIC50 in series [1] was 7.20. Besides, the remaining at 1 h in series [2] was found to be 37%.

For the compound `CC(=O)N[C@@H](Cc1ccccc1)C(=O)N[C@H]1CCCNC(=O)[C@H](CCCNC(N)=O)NC(=O)[C@H](Cc2c[nH]c3ccccc23)NC(=O)[C@@H](CC2CCCCC2)NC(=O)[C@@H]2CCCN2C1=O`, the pIC50 in series [1] is 6.31.

As to `CCCC[C@H]1NC(=O)[C@H](Cc2c[nH]c3ccccc23)NC(=O)[C@@H](CC2CCCCC2)NC(=O)[C@@H]2CCCN2C(=O)[C@@H](NC(=O)[C@H](Cc2ccccc2)NC(C)=O)CCCNC1=O` (HELM PEPTIDE1{[ac].F.[Orn].P.[O=C([C@@H](CC1CCCCC1)N[*:1])[*:2]].W.[CCCC[C@@H](N[*:1])C(=O)[*:2]]}$PEPTIDE1,PEPTIDE1,3:R3-7:R2$$$V2.0), the pIC50 in series [1] is 6.97.

In the case of `CC(=O)N[C@@H](Cc1ccccc1)C(=O)N[C@@H](CCCN)C(=O)N1CCC[C@H]1C(=O)N[C@H](CCC(C)C)C(=O)N[C@@H](Cc1ccc(F)cc1)C(=O)N[C@@H](Cc1ccccc1)C(N)=O`, the pIC50 in series [1] is 7.15. Moreover, the remaining at 1 h in series [2] stood at 65%.

Take `CC(=O)N[C@@H](Cc1ccccc1)C(=O)N[C@H]1CCCNC(=O)[C@H](CCC/N=C(/N)N[N+](=O)[O-])NC(=O)[C@H](Cc2c[nH]c3ccccc23)NC(=O)[C@@H](CC2CCCCC2)NC(=O)[C@@H]2CCCN2C1=O`: in series [1], the pIC50 is 6.24.

With `CC(=O)N[C@@H](Cc1ccccc1)C(=O)N[C@@H](CCCN)C(=O)N1CCC[C@H]1C(=O)N[C@H](CCC(C)C)C(=O)N[C@H](Cc1csc2ccccc12)C(=O)N[C@H](Cc1ccccc1)C(N)=O`, the Activity in series [3] amounted to 0%.

In the case of `CC(=O)N[C@@H](Cc1ccccc1)C(=O)N[C@H]1CCCNC(=O)[C@H](CCCN)NC(=O)[C@H](Cc2c[nH]c3ccccc23)NC(=O)[C@@H](CC2CCCCC2)NC(=O)[C@@H]2CCCN2C1=O`, in series [1], the pIC50 was 7.74.

Turning to `CC(=O)N[C@@H](Cc1ccccc1)C(=O)N[C@H]1CCCNC(=O)[C@H](CCCN=C(N)N)NC(=O)[C@H](Cc2c[nH]c3ccccc23)NC(=O)[C@@H](CC2CCCCC2)NC(=O)[C@@H]2CCCN2C1=O`, in series [4], the negative-log IC50 (pIC50) is 5.15. Further, the remaining at 1 h in series [2] turned out to be 10%. In series [5], the inhibition at 10 µM came to 77%.

Take `CC(=O)N[C@@H](Cc1ccccc1)C(=O)N[C@H]1CCCNC(=O)[C@H](CCC2CCCCC2)NC(=O)[C@H](Cc2c[nH]c3ccccc23)NC(=O)[C@@H](CC2CCCCC2)NC(=O)[C@@H]2CCCN2C1=O`: the pIC50 in series [1] was 6.84.

The compound `CC(=O)N[C@@H](Cc1ccccc1)C(=O)N[C@@H](CCCN)C(=O)N1CCC[C@H]1C(=O)N[C@H](CCC(C)C)C(=O)N[C@H](Cc1c[nH]c2ccccc12)C(=O)N[C@H](Cc1ccccc1)C(N)=O` came in with an Activity in series [3] of 0%.

For `CC(=O)N[C@@H](Cc1ccccc1)C(=O)N[C@H]1CCCNC(=O)[C@H](CCCCNC(=N)N)NC(=O)[C@H](Cc2c[nH]c3ccccc23)NC(=O)[C@@H](CC2CCCCC2)NC(=O)[C@@H]2CCCN2C1=O`, the pIC50 in series [1] was 6.44.

In the case of `CC(=O)N[C@@H](Cc1ccccc1)C(=O)N[C@H]1CCCNC(=O)[C@H](CCCNC(=N)N)NC(=O)[C@H](Cc2c[nH]c3ccccc23)NC(=O)[C@@H](C)NC(=O)[C@@H]2CCCN2C1=O`, in series [1], the pIC50 is 4.26.

On to `CC(=O)N[C@@H](Cc1ccccc1)C(=O)N[C@@H](CCCN)C(=O)N1CCC[C@H]1C(=O)N[C@H](CCC(C)C)C(=O)N[C@H](Cc1ccc(Cl)c(Cl)c1)C(=O)N[C@H](Cc1ccccc1)C(N)=O`, for which the Activity in series [3] came out at 7.2%.

As to `CC(=O)N[C@@H](Cc1ccccc1)C(=O)N[C@H]1CCCNC(=O)[C@H](Cc2cccc3ccccc23)NC(=O)[C@H](Cc2c[nH]c3ccccc23)NC(=O)[C@@H](CC2CCCCC2)NC(=O)[C@@H]2CCCN2C1=O` (HELM PEPTIDE1{[ac].F.[Orn].P.[O=C([C@@H](CC1CCCCC1)N[*:1])[*:2]].W.[O=C([C@H](Cc1cccc2ccccc12)N[*:1])[*:2]]}$PEPTIDE1,PEPTIDE1,3:R3-7:R2$$$V2.0), the pIC50 in series [1] is 7.29.

For `CC(=O)N[C@@H](Cc1ccccc1)C(=O)N[C@@H](CCCN)C(=O)N1CCC[C@H]1C(=O)N[C@H](CCC(C)C)C(=O)N[C@@H](Cc1cccc(Cl)c1)C(=O)N[C@@H](Cc1ccccc1)C(N)=O`, the pIC50 in series [1] is 7.22. Moreover, the remaining at 1 h in series [2] came out at 62%.

`CC(=O)N[C@@H](Cc1ccccc1)C(=O)N[C@H]1CCCNC(=O)[C@H](CCC(C)C)NC(=O)[C@H](Cc2c[nH]c3ccccc23)NC(=O)[C@@H](CC2CCCCC2)NC(=O)[C@@H]2CCCN2C1=O` (HELM PEPTIDE1{[ac].F.[Orn].P.[O=C([C@@H](CC1CCCCC1)N[*:1])[*:2]].W.[CC(C)CC[C@H](N[*:1])C(=O)[*:2]]}$PEPTIDE1,PEPTIDE1,3:R3-7:R2$$$V2.0): the pIC50 in series [1] was 7.24.

As for `CC(C)CC[C@H](NC(=O)[C@@H]1CCCN1C(=O)[C@H](CCCN)NC(=O)[C@H](Cc1ccccc1)NC(=O)[C@@H]1CC(=O)NC(=O)N1)C(=O)N[C@@H](Cc1ccc(F)cc1)C(=O)N[C@H](Cc1ccccc1)C(N)=O`, the Activity in series [3] is 0%.

With `CC(=O)N[C@@H](Cc1ccccc1)C(=O)N[C@@H](CCCN)C(=O)N1CCC[C@H]1C(=O)N[C@@H](CCC(C)C)C(=O)N[C@H](Cc1ccc(F)cc1)C(=O)N[C@H](Cc1ccccc1)C(N)=O`, the Activity in series [3] turned out to be 0%.

In the case of `CC(=O)N[C@@H](Cc1ccccc1)C(=O)N[C@@H](CCCN)C(=O)N1CCC[C@H]1C(=O)N[C@H](CC1CCCCC1)C(=O)N[C@@H](Cc1c[nH]c2ccccc12)C(=O)N[C@@H](CCCN=C(N)N)C(=O)O`, the pIC50 in series [1] is 6.27.

As for `CC(=O)N[C@@H](Cc1ccccc1)C(=O)N[C@H]1CCCNC(=O)[C@H](CC(C)C)NC(=O)[C@H](Cc2c[nH]c3ccccc23)NC(=O)[C@@H](CC2CCCCC2)NC(=O)[C@@H]2CCCN2C1=O` (HELM PEPTIDE1{[ac].F.[Orn].P.[O=C([C@@H](CC1CCCCC1)N[*:1])[*:2]].W.L}$PEPTIDE1,PEPTIDE1,3:R3-7:R2$$$V2.0), the negative logarithm of the IC50 (pIC50) in series [1] is 7.27.

Take `CCCCCCCC[C@@H]1NC(=O)[C@H](Cc2c[nH]c3ccccc23)NC(=O)[C@@H](CC2CCCCC2)NC(=O)[C@@H]2CCCN2C(=O)[C@@H](NC(=O)[C@H](Cc2ccccc2)NC(C)=O)CCCNC1=O`: the pIC50 in series [1] is 6.52.

`CC(=O)N[C@@H](Cc1ccccc1)C(=O)N[C@@H](CCCN)C(=O)N1CCC[C@H]1C(=O)N[C@H](CCC(C)C)C(=O)N[C@H](Cc1cccc(Cl)c1)C(=O)N[C@H](Cc1ccccc1)C(N)=O`: in series [3], the Activity amounted to 1.2%.

As to `CC(=O)N[C@@H](Cc1ccccc1)C(=O)N[C@H]1CCCNC(=O)[C@H](CC2CCCCC2)NC(=O)[C@H](Cc2c[nH]c3ccccc23)NC(=O)[C@@H](CC2CCCCC2)NC(=O)[C@@H]2CCCN2C1=O` (HELM PEPTIDE1{[ac].F.[Orn].P.[O=C([C@@H](CC1CCCCC1)N[*:1])[*:2]].W.[Cha]}$PEPTIDE1,PEPTIDE1,3:R3-7:R2$$$V2.0), in series [1], the pIC50 is 7.35.

Consider `CC(=O)N[C@@H](Cc1ccccc1)C(=O)N[C@@H](CCCN)C(=O)N1CCC[C@H]1C(=O)N[C@H](CC1CCCCC1)C(=O)N[C@@H](Cc1c[nH]c2ccccc12)C(=O)N[C@@H](Cc1ccccc1)C(N)=O` (HELM PEPTIDE1{[ac].F.[Orn].P.[O=C([C@@H](CC1CCCCC1)N[*:1])[*:2]].W.F.[am]}$$$$V2.0), for which the pIC50 in series [1] is 7.51. Also, the remaining at 1 h in series [2] was 34%.

On to `CC(=O)N[C@@H](Cc1ccccc1)C(=O)N[C@H]1CCCNC(=O)[C@H](Cc2ccc3ccccc3c2)NC(=O)[C@H](Cc2c[nH]c3ccccc23)NC(=O)[C@@H](CC2CCCCC2)NC(=O)[C@@H]2CCCN2C1=O` (HELM PEPTIDE1{[ac].F.[Orn].P.[O=C([C@@H](CC1CCCCC1)N[*:1])[*:2]].W.[O=C([C@H](Cc1ccc2ccccc2c1)N[*:1])[*:2]]}$PEPTIDE1,PEPTIDE1,3:R3-7:R2$$$V2.0), for which the pIC50 in series [1] was 7.12.

(Values after ChEMBL document CHEMBL1148673, “Peptidomimetic C5a receptor antagonists with hydrophobic substitutions at the C-terminus: increased receptor specificity and in vivo activity” (Bioorg Med Chem Lett, 2006).)
